“Also recorded” adds a separate entry of the source. Where two headings read alike, the source gives them in different places.
Experiments:
[1] = CSF crenolanib disposition; format: in vivo, human; conditions: for CSF crenolanib concentration: stratum A2 patient
PDGF α receptor = conditions: cited from earlier work
[2] = format: in vivo, human; conditions: stratum B
[3] = in vitro, human plasma; cited from earlier work
phospho-PDGFR = conditions: C6 glioblastoma xenograft, single oral dose of 10 mg/kg, maintained for 3 h; ref Crenolanib Investigator's Brochure, AROG Pharmaceuticals, LLC, 2011; cited from earlier work
[4] = tested on: recurrent HGG, including DIPG; experiment: Survival outcomes and response, stratum B; format: in vivo, human
Procedure, shortened: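 Dosing was BSA-based, rounded to 20 mg, and escalated from 100 mg/m2. PFS ran from therapy start to progression or any-cause death; OS ran from diagnosis to any-cause death. Event-free patients were censored at last follow-up. Survival was estimated by Kaplan–Meier.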

[5] = cited from earlier work
PDGF β receptor = conditions: cited from earlier work
[6] = Serum pharmacokinetics, stratum A; format: in vivo, human; conditions: for AUC(0-t) / Cmax / half-life / Tmax: human, serum, oral; for AUC(0-t): 100 mg/m2, AUC0–T (AUC0–24h)
[7] = Serum pharmacokinetics across all dosage levels; format: in vivo; conditions: human, oral; for Tmax: across dosage levels; for half-life: pediatric patients, across all dosage levels
[8] = read-out: 50% inhibitory concentration

Structure (SMILES): CC1(COc2ccc3c(c2)ncn3-c2ccc3cccc(N4CCC(N)CC4)c3n2)COC1 [crenolanib]
- Kp ([1]; human, cerebrospinal fluid / serum (total), oral, 100 mg/m^2): 0.025
- serum crenolanib concentration ([1]; simultaneous with day 28 CSF sampling, third cycle): 546 nM
- CSF crenolanib concentration ([1]; third cycle day 14, approximately 19 h after dose): 9.15 nM
- CSF crenolanib concentration ([1]; third cycle day 28, approximately 19 h after dose): 13.6 nM
- 50% inhibitory concentration (PDGF α receptor): approximately 1 ng/mL
- IC50 (PDGF α receptor; [8]): ~2.25 nM
- DLTs attributable to crenolanib during the DLT observation period ([2]; dose level 3): grade 4 GGT, ALT, and AST elevations
- DLTs attributable to crenolanib during the DLT observation period ([2]; dose level 4): grade 3 amylase, GGT, ALT, and AST elevations; also recorded: grade 3 GGT elevation
- patients having grade 3/4 elevations of ALT, AST, GGT, or alkaline phosphatase ([2]; during and after the DLT period): 17%
- Maximum tolerated dose (MTD) ([2]; once daily single agent, pediatric): 170 mg/m^2
- Most common grade 3/4 toxicity ([2]; resolved with drug interruption): leukopenia
- unbound fraction [3]: 4.1%
- inhibition of phospho-PDGFR (phospho-PDGFR): 53%
- 1-year OS estimate ([4]; all patients in stratum B): 72.1% ± 9.5%
- 1-year PFS estimate ([4]; all patients in stratum B): 5.2% ± 3.5%
- 2-year OS estimate ([4]; all patients in stratum B): 33.7% ± 9.7%
- 6-month PFS estimate ([4]; all patients in stratum B): 10.3% ± 5.6%
- Objective radiologic responses ([4]; stratum B): No objective radiologic responses were observed
- incidence of significant elevations of liver enzymes ([5]; adults with advanced solid tumors): < 5%
- Maximum tolerated dose (MTD) ([5]; adults, uncoated tablets with food): not reached
- 50% inhibitory concentration (PDGF β receptor): ~0.4 ng/mL
- IC50 (PDGF β receptor; [8]): ~0.902 nM
- AUC(0-t) ([6]; stratum A1 (whole tablets), 100 mg/m^2, D28, median (range)): 7.34 µM·h
- AUC(0-t) ([6]; stratum A2 (crushed tablets), 100 mg/m^2, D28, median (range)): 6.95 µM·h
- Cmax ([6]; 100 mg/m2, C MAX, stratum A1 (whole tablets), 100 mg/m^2, D1, median (range)): 645 nM
- Cmax ([6]; 100 mg/m2, C MAX, stratum A1 (whole tablets), 100 mg/m^2, D28, median (range)): 750 nM
- Cmax ([6]; 100 mg/m2, C MAX, stratum A2 (crushed tablets), 100 mg/m^2, D1, median (range)): 692 nM
- Cmax ([6]; 100 mg/m2, C MAX, stratum A2 (crushed tablets), 100 mg/m^2, D28, median (range)): 651 nM
- half-life ([6]; 100 mg/m2, Half-life, stratum A1 (whole tablets), 100 mg/m^2, D1, median (range)): 8.5 h
- half-life ([6]; 100 mg/m2, Half-life, stratum A1 (whole tablets), 100 mg/m^2, D28, median (range)): 4.9 h
- half-life ([6]; 100 mg/m2, Half-life, stratum A2 (crushed tablets), 100 mg/m^2, D1, median (range)): 6.8 h
- half-life ([6]; 100 mg/m2, Half-life, stratum A2 (crushed tablets), 100 mg/m^2, D28, median (range)): 5.1 h
- Tmax ([6]; 100 mg/m2, T MAX, stratum A1 (whole tablets), 100 mg/m^2, D1, median (range)): 4 h
- Tmax ([6]; 100 mg/m2, T MAX, stratum A1 (whole tablets), 100 mg/m^2, D28, median (range)): 6 h
- Tmax ([6]; 100 mg/m2, T MAX, stratum A2 (crushed tablets), 100 mg/m^2, D1, median (range)): 2 h
- Tmax ([6]; 100 mg/m2, T MAX, stratum A2 (crushed tablets), 100 mg/m^2, D28, median (range)): 4 h
- Cmax ([6]; 130 mg/m2, C MAX, stratum A, 130 mg/m^2, D1, median (range)): 733 nM
- Cmax ([6]; 130 mg/m2, C MAX, stratum A, 130 mg/m^2, D28, median (range)): 1110 nM
- half-life ([6]; 130 mg/m2, Half-life, stratum A, 130 mg/m^2, D1, median (range)): 7.3 h
- half-life ([6]; 130 mg/m2, Half-life, stratum A, 130 mg/m^2, D28, median (range)): 6.1 h
- Tmax ([6]; 130 mg/m2, T MAX, stratum A, 130 mg/m^2, D1, median (range)): 2 h
- Tmax ([6]; 130 mg/m2, T MAX, stratum A, 130 mg/m^2, D28, median (range)): 4 h
- Cmax ([6]; 170 mg/m2, C MAX, stratum A, 170 mg/m^2, D1, median (range)): 1240 nM
- Cmax ([6]; 170 mg/m2, C MAX, stratum A, 170 mg/m^2, D28, median (range)): 2010 nM
- half-life ([6]; 170 mg/m2, Half-life, stratum A, 170 mg/m^2, D1, median (range)): 8.5 h
- half-life ([6]; 170 mg/m2, Half-life, stratum A, 170 mg/m^2, D28, median (range)): 7.2 h
- Tmax ([6]; 170 mg/m2, T MAX, stratum A, 170 mg/m^2, D1, median (range)): 4 h
- Tmax ([6]; 170 mg/m2, T MAX, stratum A, 170 mg/m^2, D28, median (range)): 3 h
- Cmax ([6]; 220 mg/m2, C MAX, stratum A, 220 mg/m^2, D1, median (range)): 1890 nM
- Cmax ([6]; 220 mg/m2, C MAX, stratum A, 220 mg/m^2, D28, median (range)): 2270 nM
- half-life ([6]; 220 mg/m2, Half-life, stratum A, 220 mg/m^2, D1, median (range)): 6.75 h
- half-life ([6]; 220 mg/m2, Half-life, stratum A, 220 mg/m^2, D28, median (range)): 5.5 h
- Tmax ([6]; 220 mg/m2, T MAX, stratum A, 220 mg/m^2, D1, median (range)): 4 h
- Tmax ([6]; 220 mg/m2, T MAX, stratum A, 220 mg/m^2, D28, median (range)): 2 h
- AUC0–T (AUC0–∞) ([6]; stratum A1 (whole tablets), 100 mg/m^2, D1, median (range)): 8683 (4566–15 895) h·nM
- AUC0–T (AUC0–∞) ([6]; stratum A2 (crushed tablets), 100 mg/m^2, D1, median (range)): 7397 (3759–16 455) h·nM
- AUC0–T (AUC0–∞) ([6]; stratum A, 130 mg/m^2, D1, median (range)): 5951 (2675–15 291) h·nM
- Tmax ([7]; median): 4 h
- Tmax ([7]; range): 1 to 8 h
- half-life ([7]; median): 7.1 h
- half-life ([7]; range): 2.2 to 18.8 h

Source: PMC8717895 (Neuro-oncology Advances, 2021)
